Screening data deposited in PubChem BioAssay by several laboratories.
Rows were chosen to be rich in hits. Some 1.5% of all compounds tested hit in one or more screens of this group.
PP1 counter: PP1-alpha phosphatase inhibitors, primary screen, counter-screen for PP5 inhibitor project, biochemical, fluorescence, OMFP substrate, single point; Serine/threonine-protein phosphatase PP1-alpha catalytic subunit (Homo sapiens), P62136; inhibition, % at 6.7 µM; AID 2235, 2010; purified PP1alpha; actives 0.9% (n = 320,000);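 active = inhibition above the mean inhibition of all tested compounds plus 3 SD, computed separately for each screening campaign, cut at about 15% in these data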
PP5 inh: PP5 phosphatase inhibitors, primary screen, biochemical, fluorescence; actives 0.18% (n = 320,000); inhibition, % at 6.7 µM; purified PP5c, OMFP substrate fluorescence; Serine/threonine-protein phosphatase 5 (Homo sapiens), P53041;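 active = inhibition above the campaign's mean inhibition across all tested compounds plus 3 SD, cut at about 9.5% in these data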;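 also: 0% = DMSO only and 100% = 100 µM cantharidin control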
RBBP9 inh: human RBBP9 inhibitors, primary screen, biochemical, fluorescence polarization, FP-Rh probe, HTS | Serine hydrolase RBBP9 (Homo sapiens), O75884 | recombinant RBBP9 | inhibition, % at 7.94 µM | actives 0.2% (n = 220,000) | AID 1515, 2009;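 active = inhibition above the campaign mean of all tested compounds plus 3 SD, cut at about 14% in these data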;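 also: plate controls were DMSO wells with RBBP9 for no effect and wells lacking RBBP9 protein for full effect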
Target sequence (O75884 whole entry, looked up): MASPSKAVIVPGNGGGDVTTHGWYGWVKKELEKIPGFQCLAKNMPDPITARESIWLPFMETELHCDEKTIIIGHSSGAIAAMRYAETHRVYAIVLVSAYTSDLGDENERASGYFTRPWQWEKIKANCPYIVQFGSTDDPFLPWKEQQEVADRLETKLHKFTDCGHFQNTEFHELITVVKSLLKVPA
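System: RBBP9 protein / Buffer or medium: Tris/NaCl buffer pH 8.0 with 0.1% Pluronic / Probe or stimulus: Serine-hydrolase probe FP-Rh, 375 nM pre-mixing / Dosing: 7.94 µM single dose, 0.794% DMSO / Times: enzyme-compound preincubation 30 min, then probe labeling 45 min, 25 °C / Technique: fluorescence polarization (mP), excitation 525 nm, emission 598 nm / Replication: singlicate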
Hsp70 activator: Hsp70 transcriptional activators, primary screen, cell-based, HeLa, Hsp70 promoter luciferase, luminescence, 10 µM; activation, % at 10 µM; actives 0.04% (n = 200,000); HeLa Hsp70 promoter luciferase reporter; scaled: vehicle 0, proteasome-inhibitor control 100%; AID 1203, 2008;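 active = activation above the mean across all tested compounds plus 3 SD, cutoff set per campaign, cut at about 5.5% in these data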;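 also: 100% = MG132 at 30 µM as the positive control and 0% = DMSO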
PKD1 inh: inhibitors of human PKD1 kinase, biochemical, fluorescence polarization | actives 0.056% (n = 200,000) | Serine/threonine-protein kinase D1 (Homo sapiens), Q15139 | PKD1 kinase fluorescence polarization assay | inhibition, % (no concentration beside the values); in the data active = inhibition above about 50%
p97 ATPase inh: inhibitors of human p97 ATPase, primary screen, biochemical. actives 0.42% (n = 220,000). Transitional endoplasmic reticulum ATPase (Homo sapiens), P55072. AID 1481, 2009. inhibition, % at 8 µM. recombinant p97 ATPase, Kinase-Glo ATP luminescence, 3 h; in the data active = inhibition above about 15%;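 also: 0% = DMSO vehicle and 100% = wells lacking enzyme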
PP1 inh confirm: PP1 phosphatase inhibitors, confirmation, biochemical, fluorescence, OMFP substrate, triplicate; shares compounds with PP1 counter; purified PP1alpha; inhibition, % at 6.7 µM; actives 52% (n = 1,900);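 active = mean PP1 inhibition above a set limit taken from the earlier primary screen, cut at about 15% in these data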
PP5 inh counter: PP5 phosphatase inhibition by PP1 hits, confirmation, counter-screen for PP1 inhibitor project, biochemical, fluorescence, triplicate; shares compounds with PP1 counter; purified PP5c, OMFP fluorescence; inhibition, % at 6.7 µM; actives 4% (n = 1,900); AID 2360, 2010;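 active = mean PP5 inhibition over triplicate wells above about 9.5% taken from the earlier PP1 screen, limit read from the data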
An asterisk follows results filed as active; nt = no result shown.

SMILES	PP1 counter	PP5 inh	RBBP9 inh	Hsp70 activator	PKD1 inh	p97 ATPase inh	PP1 inh confirm	PP5 inh counter
O=C(Nc1nc(-c2ccccn2)cs1)C1CC(=O)N(c2ccc3c(c2)OCCO3)C1 (stereo unspecified)	45*	5	6	-1	2	4	55*	-2
CC(=O)c1ccc(N2CCN(C(=O)c3ccc(Cn4c(=S)[nH]c5ccc(N6CCOCC6)cc5c4=O)cc3)CC2)cc1	45*	1	-4	0	-3	5	29*	2
Cc1ccc(NC(=O)CN2C(=O)N/C(=C/c3ccccc3OCc3cccc(C(=O)O)c3)C2=O)cc1	52*	2	nt	nt	nt	nt	33*	-6
Cc1cc(/C=N/NC(N)=S)c(C)n1-c1cccc(Cl)c1	60*	0	-3	0	-2	3	1	1
Cc1ccc(C)c(S(=O)(=O)N2CCC(c3nc4c(nnn4Cc4ccc5c(c4)OCCO5)c(=O)[nH]3)CC2)c1	24*	5	nt	nt	nt	nt	22*	0
CCCCCCN(C(=O)CCCCCN1C(=O)NC(c2ccc([N+](=O)[O-])cc2)C(C(=O)OCc2ccccc2)=C1C)C(C(=O)NCCCC)c1ccc(OCC(=O)OC)c(C(=O)OC)c1 (stereo unspecified)	23*	4	nt	nt	nt	nt	34*	2
COc1ccc(-c2[nH]ncc2CNCCc2ncccc2C)cc1F	-2	4	-2	0	-9	5	nt	nt
O=C(N/N=C/c1cc(Br)cc(Br)c1O)c1ccncc1	0	1	-2	0	-6	3	nt	nt
CSc1nnc(-c2cccn(Cc3ccccc3)c2=O)o1	2	3	2	1	7	4	nt	nt
COc1ccc(C(C)=O)cc1CSCc1cc(C(C)=O)ccc1OC	0	1	nt	nt	nt	nt	nt	nt
O=C(NCC1CCCC(CNC(=O)Nc2ccc(Cl)cn2)C1)Nc1ccc(Cl)cn1 (stereo unspecified)	19*	6	nt	nt	nt	nt	13	5
CCNc1nc(NCC)nc(N(CC)C(N)=S)n1	0	1	-6	nt	nt	12	nt	nt
Cc1ccc(NC(=O)CCn2c(=O)[nH]c3ccsc3c2=O)cc1C	1	3	nt	nt	nt	nt	nt	nt
CCCCCN(C(=O)CCC(=O)OC(C)C(=O)Nc1cccc(C#N)c1)c1c(N)n(CCCC)c(=O)[nH]c1=O (stereo unspecified)	-5	-2	nt	nt	nt	nt	nt	nt
COc1ccc(C2=CC3=CC(=O)C(C)(O)C(=O)C3=CO2)cc1 (stereo unspecified)	18*	-3	nt	nt	nt	nt	13	0
NC(=NCCCCCCN=C(N)/N=C(\N)Nc1ccc(Cl)cc1)/N=C(\N)Nc1ccc(Cl)cc1	20*	5	nt	nt	nt	nt	5	0
COc1ccc(C)cc1Nc1n[n+](-c2ccccc2)c(-c2c(OC)ccc3ccccc23)s1	11	0	nt	nt	nt	nt	nt	nt
COc1ccc(C(=O)O)cc1S(=O)(=O)Nc1ccccc1C(=O)NCc1ccc2c(c1)OCO2	-2	-3	nt	nt	nt	nt	nt	nt
Cc1ccc(-c2csc(/C(C#N)=C(\O)CCl)n2)cc1	nt	nt	-5	0	-3	6	nt	nt
CCOc1ccccc1NC(=O)C1CCCN1S(=O)(=O)c1ccccc1C(F)(F)F (stereo unspecified)	-3	2	nt	nt	nt	nt	nt	nt
Clc1ccc(C2[C@H]3CN(Cc4cccnc4)[C@H](c4ccccc4)C34CC2(c2ccccc2)C4)cn1 (stereo partly specified)	21*	5	nt	nt	nt	nt	17*	1
O=C(Nc1ncccc1O)c1ccc2c(c1)OCCO2	-6	0	nt	nt	nt	nt	nt	nt
O=C(CCN1C(=O)/C(=C/C=C/c2ccccc2)SC1=S)Nc1cccnc1	20*	-1	-7	0	-7	6	13	-2
NC(N)=N/N=C/c1ccc(OCc2ccccc2)c(OCc2ccccc2)c1	35*	6	nt	nt	nt	nt	35*	3
